Test results taken from ChEMBL document CHEMBL1128719, “The synthesis, structure-activity, and structure-side effect relationships of a series of 8-alkoxy- and 5-amino-8-alkoxyquinolone antibacterial agents” (J Med Chem, 1995).
Values after ≈ are worked out from the molar mass of the structure shown.

Legend:
[1] = tested on: Escherichia coli; assay: In vitro antibacterial activity was tested for Escherichia coli H560; format: functional
In short: (§1)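 Microtitration (microdilution) MIC determination in μg/mL against a panel of Gram-positive, Gram-negative and anaerobic organisms. Values come from duplicate or triplicate experiments and are stated accurate to ±50%.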

[2] = tested on: Klebsiella pneumoniae; assay: In vitro antibacterial activity was tested for Klebsiella pneumoniae MGH-2; format: functional; in short: as §1
[3] = tested on: Providencia rettgeri; assay: In vitro antibacterial activity was tested for Providencia rettgeri H1771; format: functional; in short: as §1
[4] = tested on: Staphylococcus aureus; assay: In vitro antibacterial activity was tested for Staphylococcus aureus UC-76; format: functional; in short: as §1
[5] = tested on: Streptococcus pyogenes; assay: In vitro antibacterial activity was tested for Streptococcus pyogenes C203; format: functional; in short: as §1
[6] = tested on: Streptococcus pneumoniae; assay: In vitro antibacterial activity was tested for Streptococcus pneumoniae SV-1; format: functional; in short: as §1
[7] = organism: Mus musculus; assay: (§2) Phototoxic skin reaction in depilated female CD-1 mice; format: functional
In short: (§3)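 Female CD-1 mice, depilated, given a single oral or subcutaneous dose. UVA (320–400 nm) exposure for 3 h, starting 1 h post-dose. Initial doses were 30, 100 and 300 mg/kg. PTD50 (dose giving phototoxic skin reaction in 50% of mice) derived by probit method. First day of positive reaction and no-effect dose taken from raw data.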

[8] = tested on: Enterobacter cloacae; assay: In vitro antibacterial activity was tested for Enterobacter cloacae HA2646; format: functional
[9] = tested on: Escherichia coli; assay: In vitro antibacterial activity was tested for Escherichia coli Vogel; format: functional; in short: as §1
[10] = tested on: Enterococcus faecalis; assay: In vitro antibacterial activity was tested for Streptococcus faecalis MGH-2; format: functional; in short: as §1
[11] = tested on: Cutibacterium acnes; assay: In vitro antibacterial activity was tested for Propion acnes PA5-1; format: functional; in short: as §1
[12] = tested on: Staphylococcus aureus; assay: In vitro antibacterial activity was tested for Staphylococcus aureus H228; format: functional; in short: as §1
[13] = tested on: Clostridioides difficile; assay: In vitro antibacterial activity was tested for Clostridium diff CD1-1; format: functional
[14] = tested on: Bacteroides fragilis; assay: In vitro antibacterial activity against Bacteroides fragilis BFA; format: functional; in short: as §1
[15] = tested on: Clostridium perfringens; assay: In vitro antibacterial activity against Clostridium perfringens CP 3-1; format: functional
[16] = tested on: Pseudomonas aeruginosa; assay: In vitro antibacterial activity was tested for Pseudomonas aeruginosa UI-18; format: functional; in short: as §1
[17] = tested on: Peptoniphilus asaccharolyticus; assay: In vitro antibacterial activity was tested for Pepto asac PA 3-1; format: functional; in short: as §1
[18] = organism: Mus musculus; assay: as §2; format: toxicity, organism-based; details: in vivo; in short: as §3
[19] = tested on: V79; assay: (§4) Clonogenic cytotoxicity against Chinese hamster V-79 cells; format: functional, cell-based; details: Cricetulus griseus
[20] = organism: Mus musculus; assay: Phototoxic skin reaction in depilated female CD-1 mice.; format: functional; in short: as §3
[21] = tested on: V79; assay: as §4; format: functional, cell-based; details: Cricetulus griseus; remark: listed apart in the source
In short: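 Chinese hamster V-79 cells grown overnight, then exposed to drug 3 h at 37 °C; drug medium replaced with fresh medium, cells incubated 5 days and scored for colony formation. IC50 (μg/mL) taken as concentration inhibiting colony formation by 50% versus control.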

SMILES	MIC [1] [µg/mL]	MIC [2] [µg/mL]	MIC [3] [µg/mL]	MIC [4] [µg/mL]	MIC [5] [µg/mL]	MIC [6] [µg/mL]	No effect dose [7] [mg]	MIC [8] [µg/mL]	MIC [9] [µg/mL]	MIC [10] [µg/mL]	MIC [11] [µg/mL]	MIC [12] [µg/mL]	MIC [13] [µg/mL]	MIC [14] [µg/mL]	MIC [15] [µg/mL]	MIC [16] [µg/mL]	MIC [17] [µg/mL]	PTD50 [18] [mg]	further results
NC1CCN(c2cc3c(cc2F)c(=O)c(C(=O)O)cn3C2CC2)C1 (stereo unspecified)	0.05 (≈ 0.151 µM)	0.1 (≈ 0.302 µM)	0.1 (≈ 0.302 µM)	0.1 (≈ 0.302 µM)	0.006 (≈ 0.0181 µM)	0.1 (≈ 0.302 µM)	300	0.025 (≈ 0.0754 µM)	0.025 (≈ 0.0754 µM)	0.05 (≈ 0.151 µM)	1.6 (≈ 4.83 µM)	0.025 (≈ 0.0754 µM)	12.5 (≈ 37.7 µM)	1.6 (≈ 4.83 µM)	0.1 (≈ 0.302 µM)	0.1 (≈ 0.302 µM)	1.6 (≈ 4.83 µM)	> 300	
COc1c(N2CCCC(N)C2)c(F)c(N)c2c(=O)c(C(=O)O)cn(C3CC3)c12 (stereo unspecified)	0.05 (≈ 0.128 µM)	0.2 (≈ 0.512 µM)	0.4 (≈ 1.02 µM)	0.006 (≈ 0.0154 µM)	0.013 (≈ 0.0333 µM)	0.006 (≈ 0.0154 µM)		0.1 (≈ 0.256 µM)	0.1 (≈ 0.256 µM)	0.05 (≈ 0.128 µM)	0.4 (≈ 1.02 µM)	0.025 (≈ 0.064 µM)	1.6 (≈ 4.1 µM)	1.6 (≈ 4.1 µM)	0.2 (≈ 0.512 µM)	1.6 (≈ 4.1 µM)	0.8 (≈ 2.05 µM)	> 100	IC50 [19]: 290 µg/mL (≈ 743 µM); No effect dose [20]: 100 mg
CCOc1c(N2CCC(N)C2)c(F)c(N)c2c(=O)c(C(=O)O)cn(C3CC3)c12 (stereo unspecified)	0.05 (≈ 0.128 µM)	0.2 (≈ 0.512 µM)	0.4 (≈ 1.02 µM)	0.013 (≈ 0.0333 µM)	0.1 (≈ 0.256 µM)	0.05 (≈ 0.128 µM)		0.1 (≈ 0.256 µM)	0.05 (≈ 0.128 µM)	0.1 (≈ 0.256 µM)	3.1 (≈ 7.94 µM)	0.05 (≈ 0.128 µM)	12.5 (≈ 32 µM)	3.1 (≈ 7.94 µM)	0.4 (≈ 1.02 µM)	3.1 (≈ 7.94 µM)	0.8 (≈ 2.05 µM)	> 100	IC50 [19]: 220 µg/mL (≈ 564 µM); No effect dose [20]: 100 mg
COc1c(N2CC(C)NC(C)C2)c(F)cc2c(=O)c(C(=O)O)cn(C3CC3)c12 (stereo unspecified)	0.05 (≈ 0.128 µM)	0.2 (≈ 0.514 µM)	0.8 (≈ 2.05 µM)	0.05 (≈ 0.128 µM)	0.1 (≈ 0.257 µM)	0.1 (≈ 0.257 µM)	100	0.1 (≈ 0.257 µM)	0.1 (≈ 0.257 µM)	0.2 (≈ 0.514 µM)	0.4 (≈ 1.03 µM)	0.1 (≈ 0.257 µM)	3.1 (≈ 7.96 µM)	0.8 (≈ 2.05 µM)	0.4 (≈ 1.03 µM)	3.1 (≈ 7.96 µM)	0.8 (≈ 2.05 µM)	> 100	
NC1CCN(c2c(F)cc3c(=O)c(C(=O)O)cn(C4CC4)c3c2Cl)C1 (stereo unspecified) [CLINAFLOXACIN]	0.006 (≈ 0.0164 µM)	0.025 (≈ 0.0683 µM)	0.025 (≈ 0.0683 µM)	0.013 (≈ 0.0355 µM)	0.05 (≈ 0.137 µM)	0.05 (≈ 0.137 µM)	18	0.025 (≈ 0.0683 µM)	0.013 (≈ 0.0355 µM)	0.05 (≈ 0.137 µM)	0.2 (≈ 0.547 µM)	0.05 (≈ 0.137 µM)	0.4 (≈ 1.09 µM)	0.1 (≈ 0.273 µM)	0.1 (≈ 0.273 µM)	0.05 (≈ 0.137 µM)	0.4 (≈ 1.09 µM)	23	
NCC1CCCN(c2nc3c(cc2F)c(=O)c(C(=O)O)cn3C2CC2)C1 (stereo unspecified)	0.4 (≈ 1.11 µM)	0.8 (≈ 2.22 µM)	1.6 (≈ 4.44 µM)	0.2 (≈ 0.555 µM)	0.2 (≈ 0.555 µM)	0.2 (≈ 0.555 µM)		0.4 (≈ 1.11 µM)	0.4 (≈ 1.11 µM)	0.4 (≈ 1.11 µM)		1.6 (≈ 4.44 µM)				6.3 (≈ 17.5 µM)			IC50 [21]: 290 µg/mL (≈ 805 µM)
NCC1CCCN(c2c(F)c(N)c3c(=O)c(C(=O)O)cn(C4CC4)c3c2F)C1 (stereo unspecified)	0.025 (≈ 0.0637 µM)	0.1 (≈ 0.255 µM)	0.2 (≈ 0.51 µM)	0.003 (≈ 0.00765 µM)	0.13 (≈ 0.331 µM)	0.003 (≈ 0.00765 µM)		0.05 (≈ 0.127 µM)	0.05 (≈ 0.127 µM)	0.013 (≈ 0.0331 µM)		0.025 (≈ 0.0637 µM)				0.8 (≈ 2.04 µM)			IC50 [21]: 38 µg/mL (≈ 96.8 µM)
